Laboratory results as given in ChEMBL document CHEMBL3400028, “Evaluation of Aconitum diterpenoid alkaloids as antiproliferative agents” (2015).

Experiments:
Type in all cases: functional
[1] = system: DU-145; test: Antiproliferative activity against human DU145 cells by sulforhodamine B assay
How it was run: (§1)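 Cells in RPMI 1640 (25 mM HEPES, 2 mM L-glutamine, 10% heat-inactivated FBS, antibiotics) at 37 °C, 5% CO2. Seeded at 3–5 × 10³/well with graded concentrations, paclitaxel as assay control, for 72 h. TCA-fixed, stained with 0.04% SRB, dye dissolved in 10 mM Tris, A515 read. GI50 is the concentration halving absorbance versus untreated cells; three or more experiments.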

[2] = Selectivity ratio of GI50 for human KB cells to GI50 for multidrug-resistant P-gp expressing human KBVIN cells
How it was run: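 Ratio of GI50 in parental KB to GI50 in P-gp-overexpressing KB-VIN. […] KB-VIN cells were grown 7–10 days without vincristine before the assay.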

[3] = system: KB; test: Antiproliferative activity against human KB cells by sulforhodamine B assay; how it was run: as §1
[4] = Antiproliferative activity against multidrug-resistant P-gp expressing human KBVIN cells by sulforhodamine B assay
How it was run: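 Vincristine-resistant KB subline kept in 100 nM vincristine, then grown 7–10 days without it before testing. RPMI 1640 with 10% FBS, 37 °C, 5% CO2. 3–5 × 10³ cells/well exposed 72 h to a concentration series, paclitaxel as assay control. SRB staining after TCA fixation, A515 read. GI50 is the 50% absorbance reduction versus untreated cells; three or more experiments.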

[5] = system: A549; test: Antiproliferative activity against human A549 cells by sulforhodamine B assay; how it was run: as §1

SMILES	GI50 [1]	RatioGI50 [2]	GI50 [3]	GI50 [4]	GI50 [5]
C=C1[C@H]2C[C@@]3([C@@H]1O)[C@@H](C[C@@H]2O)[C@@]12C4[C@@H]3C[C@@H]1[C@@](C)(CC[C@@H]2OC(C)=O)CN4CC	> 20 µM	>20	> 20 µM	> 20 µM	> 20 µM
C=C1[C@H]2C[C@H]3C4N5C[C@]6(C)CCC[C@]47[C@H]([C@H]2O)C3(C[C@]5(O)[C@H]67)[C@@H]1O [PSEUDOKOBUSINE]	> 20 µM	>20	> 20 µM	> 20 µM	> 20 µM
C=C1[C@H]2C[C@@H]3C4N5C[C@]6(C)CCC[C@@]47[C@@H]6[C@@H]5C[C@]3([C@@H]1O)[C@H]7[C@H]2OC(=O)c1ccc(OC(F)(F)F)cc1	10 µM	10	10 µM	10 µM	10 µM
C=C1[C@H]2C[C@@H]3C4N5C[C@]6(C)CCC[C@@]47[C@@H]6[C@@H]5C[C@]3([C@@H]1O)[C@H]7[C@H]2OC(=O)c1ccc(OC)cc1	> 20 µM	>20	> 20 µM	> 20 µM	> 20 µM
C=C1[C@H]2C[C@@H]3C4N5C[C@]6(C)CCC[C@@]47[C@@H]6[C@@]5(O)C[C@]3([C@@H]1OC(=O)CC)[C@H]7[C@H]2O	> 20 µM	>20	> 20 µM	> 20 µM	> 20 µM
C=C1[C@@H](O)[C@]23C[C@@H]1[C@@H](OC(=O)c1ccc(OC)c(OC)c1)C[C@H]2[C@@]12C4C3C[C@@H]1[C@@](C)(CC[C@H]2O)CN4CC	> 20 µM	>20	> 20 µM	> 20 µM	> 20 µM
COC[C@]12CN(C)C3[C@@H]4[C@H](OC)[C@H]1[C@@]3([C@@H](OC)C[C@H]2OC(C)=O)[C@@H]1C[C@@]2(O)[C@H](OC(=O)c3ccccc3)[C@@H]1[C@]4(OC(C)=O)[C@@H](O)[C@@H]2OC	> 20 µM	>20	> 20 µM	> 20 µM	> 20 µM
C=C1[C@@H](OC(C)=O)[C@]23C[C@@H]1[C@@H](O)C[C@H]2[C@@]12C4C3C[C@@H]1[C@@]1(C)CC[C@H]2OC1N4CC [DEHYDROLUCIDUSCULINE]	> 20 µM	>20	> 20 µM	> 20 µM	> 20 µM
CCN1C(=O)[C@]2(COC(=O)c3ccccc3N)CC[C@H](OC)[C@]34C1[C@@](O)([C@@H](OC)[C@H]23)[C@@]1(O)C[C@H](OC)[C@H]2C[C@@H]4[C@@H]1[C@H]2OC	> 20 µM	>20	> 20 µM	> 20 µM	> 20 µM
CCN1C[C@]2(COC)[C@H](O)C[C@H](OC(C)=O)[C@]34C1[C@@](O)([C@@H](OC)[C@H]23)[C@@]1(O)C[C@H](OC)[C@H]2C[C@@H]4[C@@H]1[C@H]2O	> 20 µM	>20	> 20 µM	> 20 µM	> 20 µM
C=C1[C@H]2C[C@@H]3C4N5C[C@]6(C)CCC[C@@]47[C@@H]6[C@@H]5C[C@]3([C@@H]1OC(=O)c1ccc([N+](=O)[O-])cc1)[C@H]7[C@H]2OC(=O)c1ccc([N+](=O)[O-])cc1	1 µM	0.96	5.3 µM	5.5 µM	6.9 µM
C=C1[C@H]2C[C@@H]3C4N5C[C@]6(C)CCC[C@@]47[C@@H]6[C@@]5(O)C[C@]3([C@@H]1OC(=O)c1ccc([N+](=O)[O-])cc1)[C@H]7[C@H]2O	> 20 µM	>20	> 20 µM	> 20 µM	> 20 µM
CO[C@H]1[C@@H]2C[C@@H]3[C@H]1[C@](O)(C[C@@H]2OC)[C@@]1(O)C2N=C[C@]4(COC(=O)c5ccccc5N)CC[C@H](OC)[C@@]23[C@@H]4[C@@H]1OC	> 20 µM	>20	> 20 µM	> 20 µM	> 20 µM
C=C1[C@H]2C[C@@H]3C4N5C[C@]6(C)CCC[C@@]47[C@@H]6[C@@]5(OC(=O)c4ccc(OC)cc4)C[C@]3([C@@H]1OC(=O)c1ccc(OC)cc1)[C@H]7[C@H]2O	> 20 µM	>20	> 20 µM	> 20 µM	> 20 µM
C=C1[C@H]2C[C@@H]3C4N5C[C@]6(C)CCC[C@@]47[C@@H]6[C@@H]5C[C@]3([C@@H]1OC(=O)c1ccc(OC)cc1)[C@H]7[C@H]2OC(=O)c1ccc(OC)cc1	7.1 µM	1	5.3 µM	5.2 µM	6.7 µM
C=C1[C@H]2C[C@@H]3C4N5C[C@]6(C)CCC[C@@]47[C@@H]6[C@@]5(O)C[C@]3([C@@H]1O)[C@H]7[C@H]2OC(c1ccccc1)(c1ccccc1)c1ccccc1	6 µM	1.3	6.6 µM	5.2 µM	6.4 µM
C=C1[C@H]2C[C@@H]3C4N5C[C@]6(C)CCC[C@@]47[C@@H]6[C@@]5(O)C[C@]3([C@@H]1OC(=O)c1ccc(OC)c(OC)c1)[C@H]7[C@H]2O	> 20 µM	>20	> 20 µM	> 20 µM	> 20 µM
CCN1C[C@@]2(COC)[C@H]3[C@@H](OC)C=C4[C@H]5[C@@H](OC(=O)c6ccc(OC)cc6)[C@](O)(C[C@H]5[C@@]35C1O[C@@H]2C[C@@H]5OC)[C@@H](OC)[C@@H]4O	> 20 µM	>20	> 20 µM	> 20 µM	> 20 µM
CCN1C[C@]2(COC)CC[C@H](O)[C@]34C1[C@@H]([C@H](OC)[C@H]23)[C@@]1(O)C[C@H](OC)[C@H]2C[C@@H]4[C@@H]1[C@H]2OC(=O)c1ccccc1	> 20 µM	>20	> 20 µM	> 20 µM	> 20 µM
C=C1[C@H]2C[C@@]3([C@@H]1OC(C)=O)[C@@H](C[C@@H]2OC(=O)c1ccccc1)[C@@]12C4[C@@H]3C[C@@H]1[C@@](C)(CC[C@@H]2O)CN4CC	> 20 µM	>20	> 20 µM	> 20 µM	> 20 µM
CCN1C[C@]2(COC)[C@H](O)C[C@H](OC)[C@]34C1[C@H]([C@H](OC)[C@H]23)[C@]1(OC(C)=O)[C@H]2[C@@H](OC(=O)c3ccc(OC)cc3)[C@](O)(C[C@H]24)[C@@H](OC)[C@@H]1O	> 20 µM	>20	> 20 µM	> 20 µM	> 20 µM
CCN1C[C@]2(C)CC[C@H](OC)[C@@]34[C@@H]5C[C@H]6[C@H](O)[C@@H]5[C@@]5(C[C@@H]6OC)OCO[C@@]5(C(=O)[C@H]23)[C@@H]14 [YUNNADELPHININE]	> 20 µM	>20	> 20 µM	> 20 µM	> 20 µM
C=C1[C@H]2C[C@@]3(C4C[C@@H]5C6(C)CCC7O[C@H]6N(CC)C4C75[C@@H]3C[C@@H]2O)[C@@H]1O	> 20 µM	>20	> 20 µM	> 20 µM	> 20 µM
CC(=O)O[C@H]1C(=O)[C@@]2(C)[C@H]([C@H](OC(=O)c3ccccc3)[C@]3(O)C[C@H](OC(=O)[C@H](O)[C@@H](NC(=O)c4ccccc4)c4ccccc4)C(C)=C1C3(C)C)[C@]1(OC(C)=O)CO[C@@H]1C[C@@H]2O [PACLITAXEL]	0.0057 µM	0.0067	0.0064 µM	0.95 µM	0.0071 µM
